Assay results from ChEMBL document CHEMBL2177085 (J Med Chem, 2012).

Assays:
HT-29 [1] = experiment: Cytotoxic activity against human HT-29 cells assessed as cell viability at 26 uM incubated for 3 days by MTT assay; type: functional; settings: HT-29, 72 h, read-out: Activity
In short: (§1)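 MTT viability: exponentially growing cells, 10 000 viable cells/well in RPMI plated overnight, then exposed to test compounds for 3 days (HT-29, Molm-14) or 5 days (Mkn-45) at 37 °C, 5% CO2. MTT added for 4 h, then SDS/HCl solubilization overnight and absorbance read at 562 nm. Viability is expressed relative to untreated cells (100%). Triplicate.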

HT-29 [2] = experiment: Cytotoxic activity against human HT-29 cells assessed as cell viability at 52 uM incubated for 3 days by MTT assay; type: functional; settings: HT-29, 72 h, read-out: Activity; in short: as §1
MKN-45 [3] = experiment: Cytotoxic activity against human MKN45 cells assessed as cell viability at 10 uM incubated for 5 days by MTT assay; type: functional; settings: MKN-45, 120 h, read-out: Activity; in short: as §1
MKN-45 [4] = experiment: Cytotoxic activity against human MKN45 cells assessed as cell viability at 5 uM incubated for 5 days by MTT assay; type: functional; settings: MKN-45, 120 h, read-out: Activity; in short: as §1
MKN-45 [5] = experiment: Cytotoxic activity against human MKN45 cells assessed as cell viability at 20 uM incubated for 5 days by MTT assay; type: functional; settings: MKN-45, 120 h, read-out: Activity; in short: as §1
MKN-45 [6] = experiment: Cytotoxic activity against human MKN45 cells assessed as cell viability at 0.5 uM incubated for 5 days by MTT assay; type: functional; settings: MKN-45, 120 h, read-out: Activity; in short: as §1
MKN-45 [7] = experiment: Induction of apoptosis in human MKN45 assessed as accumulation at subG1 phase at 10 uM incubated for 7 days by flow cytometry (reference value: 10.9 +/- 3.2%); type: functional
HT-29 [8] = experiment: Cytotoxic activity against human HT-29 cells assessed as cell viability at 2.6 uM incubated for 3 days by MTT assay; type: functional; settings: HT-29, 72 h, read-out: Activity; in short: as §1
MKN-45 [9] = experiment: Cytotoxic activity against human MKN45 cells assessed as cell viability at 1 uM incubated for 5 days by MTT assay; type: functional; settings: MKN-45, 120 h, read-out: Activity; in short: as §1
[10] = Inhibition of angiogenesis in chick embryo model assessed as reduction in vessel growth at 26 nM incubated for 24 hrs; type: functional, Gallus gallus
In short: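 White leghorn eggs incubated at 37.5 °C, 62% humidity. At 70 h, albumen removed and shell windowed. From 75 h, 15 agarose pellets (from a 26 mM DMSO stock in 2% agarose; final concentration 26 nM) placed on the area vasculosa.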

MKN-45 [11] = experiment: Induction of apoptosis in human MKN45 assessed as accumulation at subG1 phase at 5 uM incubated for 7 days by flow cytometry (reference value: 10.9 +/- 3.2%); type: functional
HT-29 [12] = experiment: Cytotoxic activity against human HT-29 cells assessed as cell viability at 7.9 uM incubated for 3 days by MTT assay; type: functional; settings: HT-29, 72 h, read-out: Activity
In short: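 HT-29 cells in exponential growth were seeded at 10 000 viable cells per well in RPMI and left overnight. They were then exposed to compound for 3 days at 37 °C under 5% CO₂. MTT was added for 4 h, followed by overnight solubilisation in 10% SDS/0.01 M HCl and absorbance at 562 nm. Viability is expressed as % of untreated cells (100%), in triplicate.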

MKN-45 [13] = experiment: Induction of apoptosis in human MKN45 assessed as accumulation at subG1 phase at 20 uM incubated for 7 days by flow cytometry (reference value: 10.9 +/- 3.2%); type: functional
MKN-45 [14] = experiment: Induction of apoptosis in human MKN45 assessed as accumulation at subG1 phase at 1 uM incubated for 7 days by flow cytometry (reference value: 10.9 +/- 3.2%); type: functional
MKN-45 [15] = experiment: Cytotoxic activity against human MKN45 cells assessed as cell viability at 50 uM incubated for 5 days by MTT assay; type: functional; settings: MKN-45, 120 h, read-out: Activity; in short: as §1
MKN-45 [16] = experiment: Induction of apoptosis in human MKN45 assessed as accumulation at subG1 phase at 15 uM incubated for 7 days by flow cytometry (reference value: 10.9 +/- 3.2%); type: functional
MOLM-14 [17] = experiment: Cytotoxic activity against human MOLM14 cells assessed as cell viability at 50 uM incubated for 3 days by MTT assay; type: functional; settings: MOLM-14, 72 h, read-out: Activity; in short: as §1
[18] = target: T1, Glycogen synthase kinase-3 beta (Homo sapiens, UniProt P49841); experiment: Inhibition of GSK3beta assessed as enzyme residual activity at 10 uM relative to untreated control
In short: (§2)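 Residual kinase activity at 10 μM compound, determined by a commercial kinase profiling service (Millipore) across 15 kinases of different classes. Each compound tested in duplicate.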

[19] = target: Protein kinase C alpha type (Homo sapiens) (UniProt P17252); experiment: Inhibition of PKCalpha assessed as enzyme residual activity at 10 uM relative to untreated control; in short: as §2
[20] = target: Cyclin-dependent kinase 2/cyclin A (Homo sapiens) (UniProt P24941+P20248+P78396); experiment: Inhibition of CDK2/cyclinA assessed as enzyme residual activity at 10 uM relative to untreated control; type: protein-complex assay; in short: as §2
HUVEC [21] = experiment: Induction of apoptosis in human HUVEC assessed as accumulation at subG1 phase at 0.79 uM incubated for 4 days by flow cytometry (reference value: 15.4 +/- 1.5%); type: functional
MOLM-14 [22] = experiment: Cytotoxic activity against human MOLM14 cells assessed as cell viability at 20 uM incubated for 3 days by MTT assay; type: functional; settings: MOLM-14, 72 h, read-out: Activity; in short: as §1
[23] = target: Vascular endothelial growth factor receptor 2 (Homo sapiens, UniProt P35968); experiment: Inhibition of VEGFR2 assessed as enzyme residual activity at 10 uM relative to untreated control; in short: as §2
[24] = target: Protein kinase C iota type (Homo sapiens) (UniProt P41743); experiment: Inhibition of PKCiota assessed as enzyme residual activity at 10 uM relative to untreated control; in short: as §2
MOLM-14 [25] = experiment: Cytotoxic activity against human MOLM14 cells assessed as cell viability at 10 uM incubated for 3 days by MTT assay; type: functional; settings: MOLM-14, 72 h, read-out: Activity; in short: as §1
HUVEC [26] = experiment: Induction of apoptosis in human HUVEC assessed as accumulation at subG1 phase at 2.6 uM incubated for 4 days by flow cytometry (reference value: 15.4 +/- 1.5%); type: functional
[27] = target: Cyclin-dependent kinase 1/cyclin B1 (Homo sapiens) (UniProt P06493+P14635); experiment: Inhibition of CDK1/cyclinB assessed as enzyme residual activity at 10 uM relative to untreated control; type: protein-complex assay; in short: as §2
[28] = target: Angiopoietin-1 receptor (Homo sapiens) (UniProt Q02763); experiment: Inhibition of TIE2 assessed as enzyme residual activity at 10 uM relative to untreated control; in short: as §2
MOLM-14 [29] = experiment: Cytotoxic activity against human MOLM14 cells assessed as cell viability at 0.5 uM incubated for 3 days by MTT assay; type: functional; settings: MOLM-14, 72 h, read-out: Activity; in short: as §1
[30] = target: Protein kinase C epsilon type (Homo sapiens) (UniProt Q02156); experiment: Inhibition of PKCepsilon assessed as enzyme residual activity at 10 uM relative to untreated control; in short: as §2
[31] = target: CDK6/cyclin D3 (Homo sapiens) (UniProt P30281+Q00534); experiment: Inhibition of CDK6/cyclinD3 assessed as enzyme residual activity at 10 uM relative to untreated control; type: protein-complex assay; in short: as §2
[32] = target: T1, Glycogen synthase kinase-3 beta; experiment: Inhibition of GSK3beta
In short: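 IC50 determined by a commercial kinase profiling service (Millipore IC50 Profiler); duplicate testing.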

[33] = target: Hepatocyte growth factor receptor (Homo sapiens) (UniProt P08581); experiment: Inhibition of MET assessed as enzyme residual activity at 10 uM relative to untreated control; in short: as §2
[34] = target: Protein kinase C gamma type (Homo sapiens) (UniProt P05129); experiment: Inhibition of PKCgamma assessed as enzyme residual activity at 10 uM relative to untreated control; in short: as §2
[35] = target: Epidermal growth factor receptor (Homo sapiens) (UniProt P00533); experiment: Inhibition of EGFR assessed as enzyme residual activity at 10 uM relative to untreated control; in short: as §2
[36] = target: Receptor-type tyrosine-protein kinase FLT3 (Homo sapiens) (UniProt P36888); experiment: Inhibition of FLT3 assessed as enzyme residual activity at 10 uM relative to untreated control; in short: as §2
[37] = target: RAF proto-oncogene serine/threonine-protein kinase (Homo sapiens) (UniProt P04049); experiment: Inhibition of c-RAF assessed as enzyme residual activity at 10 uM relative to untreated control; in short: as §2
MOLM-14 [38] = experiment: Cytotoxic activity against human MOLM14 cells assessed as cell viability at 1 uM incubated for 3 days by MTT assay; type: functional; settings: MOLM-14, 72 h, read-out: Activity; in short: as §1
[39] = target: Platelet-derived growth factor receptor beta (Homo sapiens) (UniProt P09619); experiment: Inhibition of PDGFRbeta assessed as enzyme residual activity at 10 uM relative to untreated control; in short: as §2
HT-29 [40] = experiment: Induction of apoptosis in human HT-29 assessed as accumulation at subG1 phase at 1.18 uM incubated for 7 days by flow cytometry (reference value: 3.4 +/- 0.9%); type: functional
In short: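 HT-29 cells, 1.5 × 10⁵ per well, plated overnight, then exposed for 7 days to irinotecan at 1.18 μM, alone or with 7.9 μM test compound. Cells were trypsinized and stained for 1 h at 4 °C in PI buffer (sodium citrate, Triton X-100, PI). Sub-G1 fraction measured by flow cytometry (Nicoletti method). Drug-free control used as baseline. Triplicate.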

Chain of RAF proto-oncogene serine/threonine-protein kinase (Homo sapiens) (P04049 whole entry): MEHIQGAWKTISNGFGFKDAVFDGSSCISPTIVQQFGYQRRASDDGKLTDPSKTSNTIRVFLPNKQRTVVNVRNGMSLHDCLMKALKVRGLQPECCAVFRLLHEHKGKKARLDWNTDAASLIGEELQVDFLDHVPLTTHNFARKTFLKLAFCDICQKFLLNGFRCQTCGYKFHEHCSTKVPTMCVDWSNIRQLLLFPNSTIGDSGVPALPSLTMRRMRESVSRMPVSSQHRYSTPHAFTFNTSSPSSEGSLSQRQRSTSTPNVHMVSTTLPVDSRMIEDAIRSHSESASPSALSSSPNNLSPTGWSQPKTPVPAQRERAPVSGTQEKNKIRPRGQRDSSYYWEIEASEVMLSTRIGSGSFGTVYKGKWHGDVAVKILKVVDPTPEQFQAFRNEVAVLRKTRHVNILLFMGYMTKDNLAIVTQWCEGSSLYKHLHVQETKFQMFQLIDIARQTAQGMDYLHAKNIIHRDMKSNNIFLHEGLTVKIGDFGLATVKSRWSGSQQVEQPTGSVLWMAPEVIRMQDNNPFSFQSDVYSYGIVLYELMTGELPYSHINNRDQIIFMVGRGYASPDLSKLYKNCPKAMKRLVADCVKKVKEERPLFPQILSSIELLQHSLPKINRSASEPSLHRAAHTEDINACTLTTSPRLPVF
Chain of Protein kinase C iota type (Homo sapiens) (P41743 whole entry): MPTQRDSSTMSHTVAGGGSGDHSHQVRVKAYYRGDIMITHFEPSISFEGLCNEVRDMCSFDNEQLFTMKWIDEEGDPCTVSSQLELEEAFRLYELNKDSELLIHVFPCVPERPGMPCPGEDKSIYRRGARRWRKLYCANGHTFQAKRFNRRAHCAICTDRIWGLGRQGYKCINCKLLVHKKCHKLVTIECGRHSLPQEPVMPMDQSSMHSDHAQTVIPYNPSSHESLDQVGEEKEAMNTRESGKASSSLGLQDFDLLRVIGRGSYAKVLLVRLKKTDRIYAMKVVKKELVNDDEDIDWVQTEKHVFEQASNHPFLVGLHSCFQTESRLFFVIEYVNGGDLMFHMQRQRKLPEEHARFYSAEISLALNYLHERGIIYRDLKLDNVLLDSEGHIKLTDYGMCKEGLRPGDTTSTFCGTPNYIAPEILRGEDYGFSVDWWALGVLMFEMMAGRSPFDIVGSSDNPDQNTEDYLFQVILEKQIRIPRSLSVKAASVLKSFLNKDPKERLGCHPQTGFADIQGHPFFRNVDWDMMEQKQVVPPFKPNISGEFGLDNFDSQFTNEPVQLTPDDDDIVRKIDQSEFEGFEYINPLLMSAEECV
Chain of Angiopoietin-1 receptor (Homo sapiens) (Q02763 whole entry): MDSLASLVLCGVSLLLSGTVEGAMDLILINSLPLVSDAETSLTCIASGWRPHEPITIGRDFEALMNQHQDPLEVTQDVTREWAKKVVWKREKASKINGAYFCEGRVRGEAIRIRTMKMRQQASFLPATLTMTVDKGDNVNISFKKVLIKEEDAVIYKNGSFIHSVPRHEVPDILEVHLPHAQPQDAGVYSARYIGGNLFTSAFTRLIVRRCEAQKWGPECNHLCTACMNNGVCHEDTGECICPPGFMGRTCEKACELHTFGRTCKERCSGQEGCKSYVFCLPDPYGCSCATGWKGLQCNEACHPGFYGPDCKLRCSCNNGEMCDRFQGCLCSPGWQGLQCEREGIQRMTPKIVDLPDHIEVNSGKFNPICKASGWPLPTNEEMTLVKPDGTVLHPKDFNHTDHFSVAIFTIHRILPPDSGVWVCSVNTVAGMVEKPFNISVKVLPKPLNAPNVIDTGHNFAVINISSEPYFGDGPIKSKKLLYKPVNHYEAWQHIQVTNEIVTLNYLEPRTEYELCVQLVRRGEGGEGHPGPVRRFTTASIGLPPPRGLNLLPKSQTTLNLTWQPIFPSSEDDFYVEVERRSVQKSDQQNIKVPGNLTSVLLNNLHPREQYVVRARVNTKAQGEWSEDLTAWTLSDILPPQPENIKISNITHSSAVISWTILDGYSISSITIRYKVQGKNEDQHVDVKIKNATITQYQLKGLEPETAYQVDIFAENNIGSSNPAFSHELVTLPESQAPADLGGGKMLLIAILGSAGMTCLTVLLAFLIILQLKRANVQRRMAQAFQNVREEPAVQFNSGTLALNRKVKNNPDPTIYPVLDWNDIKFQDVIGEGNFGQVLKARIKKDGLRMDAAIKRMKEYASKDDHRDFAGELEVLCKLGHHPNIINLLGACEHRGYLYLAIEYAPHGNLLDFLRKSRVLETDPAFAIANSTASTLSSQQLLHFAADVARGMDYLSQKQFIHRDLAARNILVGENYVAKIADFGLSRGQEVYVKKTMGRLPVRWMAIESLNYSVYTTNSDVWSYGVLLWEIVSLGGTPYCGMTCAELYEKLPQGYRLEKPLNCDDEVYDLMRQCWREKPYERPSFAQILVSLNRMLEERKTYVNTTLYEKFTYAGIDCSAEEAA
Chain of Receptor-type tyrosine-protein kinase FLT3 (Homo sapiens) (P36888 whole entry): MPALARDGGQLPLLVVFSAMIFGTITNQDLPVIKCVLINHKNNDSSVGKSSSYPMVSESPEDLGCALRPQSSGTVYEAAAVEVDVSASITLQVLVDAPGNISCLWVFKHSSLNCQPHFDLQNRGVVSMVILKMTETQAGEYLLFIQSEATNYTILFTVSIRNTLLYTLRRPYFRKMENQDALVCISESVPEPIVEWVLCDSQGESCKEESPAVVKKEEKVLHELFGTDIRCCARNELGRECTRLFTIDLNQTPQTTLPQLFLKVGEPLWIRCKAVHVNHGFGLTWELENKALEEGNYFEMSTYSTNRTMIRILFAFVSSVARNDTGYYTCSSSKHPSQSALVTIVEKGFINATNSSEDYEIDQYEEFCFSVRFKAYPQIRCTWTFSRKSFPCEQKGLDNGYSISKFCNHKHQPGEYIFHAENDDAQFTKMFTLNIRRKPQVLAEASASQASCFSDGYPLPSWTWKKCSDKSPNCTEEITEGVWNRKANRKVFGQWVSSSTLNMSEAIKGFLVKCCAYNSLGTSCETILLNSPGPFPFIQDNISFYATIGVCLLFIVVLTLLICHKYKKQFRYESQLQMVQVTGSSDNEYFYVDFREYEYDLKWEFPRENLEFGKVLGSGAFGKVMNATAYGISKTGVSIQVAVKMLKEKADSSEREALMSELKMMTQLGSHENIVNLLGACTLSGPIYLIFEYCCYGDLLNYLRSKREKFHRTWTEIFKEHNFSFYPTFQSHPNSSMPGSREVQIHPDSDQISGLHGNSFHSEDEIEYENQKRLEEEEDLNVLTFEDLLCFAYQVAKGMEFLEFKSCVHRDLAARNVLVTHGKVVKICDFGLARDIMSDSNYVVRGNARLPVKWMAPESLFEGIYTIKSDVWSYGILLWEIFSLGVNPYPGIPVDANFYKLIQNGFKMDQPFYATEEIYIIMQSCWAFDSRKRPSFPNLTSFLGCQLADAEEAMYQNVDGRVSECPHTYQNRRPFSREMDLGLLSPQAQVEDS
Chain of Cyclin-dependent kinase 1/cyclin B1 (Homo sapiens) (P06493 whole entry, looked up): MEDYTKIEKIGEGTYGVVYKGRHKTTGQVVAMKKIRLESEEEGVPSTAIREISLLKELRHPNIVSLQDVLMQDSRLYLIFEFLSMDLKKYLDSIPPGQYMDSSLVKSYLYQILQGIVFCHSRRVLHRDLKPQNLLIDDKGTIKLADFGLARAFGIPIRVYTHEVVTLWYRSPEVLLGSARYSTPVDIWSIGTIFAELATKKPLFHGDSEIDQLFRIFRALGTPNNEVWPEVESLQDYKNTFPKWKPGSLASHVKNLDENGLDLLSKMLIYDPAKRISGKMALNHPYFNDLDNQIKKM
Chain of Cyclin-dependent kinase 1/cyclin B1 (Homo sapiens) (P14635 whole entry, looked up): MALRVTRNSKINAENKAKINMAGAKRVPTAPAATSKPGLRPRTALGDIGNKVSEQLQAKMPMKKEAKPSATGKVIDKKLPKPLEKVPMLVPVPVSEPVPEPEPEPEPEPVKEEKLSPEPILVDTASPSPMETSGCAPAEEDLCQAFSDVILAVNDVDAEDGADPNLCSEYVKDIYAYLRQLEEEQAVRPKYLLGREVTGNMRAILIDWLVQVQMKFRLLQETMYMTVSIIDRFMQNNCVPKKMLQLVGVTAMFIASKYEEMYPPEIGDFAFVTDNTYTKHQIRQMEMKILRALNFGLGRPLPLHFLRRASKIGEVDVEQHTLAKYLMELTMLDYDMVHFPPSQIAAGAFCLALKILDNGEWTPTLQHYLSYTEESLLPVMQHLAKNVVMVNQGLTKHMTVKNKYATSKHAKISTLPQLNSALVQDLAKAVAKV

Compound: COc1cc(OC)cc(C2=C(c3c[nH]c4ncccc34)C(=O)NC2=O)c1
- viability at 26 µM (HT-29 [1]): 43%
- viability at 52 µM (HT-29 [2]): 40.5%
- viability at 10 µM (MKN-45 [3]): 57%
- viability at 5 µM (MKN-45 [4]): 60.4%
- viability at 20 µM (MKN-45 [5]): 62.1%
- viability at 0.5 µM (MKN-45 [6]): 118%
- Activity (MKN-45 [7]): 31.8%
- viability at 2.6 µM (HT-29 [8]): 54.3%
- viability at 1 µM (MKN-45 [9]): 118%
- inhibition (INH) [10]: 25%
- Activity (MKN-45 [11]): 24.8%
- viability at 7.9 µM (HT-29 [12]): 49.2%
- Activity (MKN-45 [13]): 55.7%
- Activity (MKN-45 [14]): 12.7%
- viability at 50 µM (MKN-45 [15]): 59.4%
- Activity (MKN-45 [16]): 45.8%

Compound: COc1cc(C2=C(c3c[nH]c4ncccc34)C(=O)NC2=O)cc(OC)c1OC
- viability at 50 µM (MOLM-14 [17]): 1.77%
- Activity [18]: 50%
- Activity [19]: 89%
- Activity [20]: 94%
- Activity (HUVEC [21]): 26.7%
- viability at 20 µM (MOLM-14 [22]): 3.56%
- viability at 10 µM (MKN-45 [3]): 58.7%
- viability at 5 µM (MKN-45 [4]): 86.8%
- Activity [23]: 0%
- Activity [24]: 69%
- viability at 10 µM (MOLM-14 [25]): 4.41%
- Activity (HUVEC [26]): 49.2%
- Activity [27]: 92%
- Activity [28]: 77%
- viability at 0.5 µM (MOLM-14 [29]): 65.9%
- viability at 20 µM (MKN-45 [5]): 57.1%
- viability at 0.5 µM (MKN-45 [6]): 113%
- Activity (MKN-45 [7]): 37.8%
- Activity [30]: 77%
- Activity [31]: 99%
- IC50 [32]: ≥ 10 µM
- viability at 1 µM (MKN-45 [9]): 110%
- Activity [33]: 109%
- Activity [34]: 93%
- Activity [35]: 97%
- inhibition (INH) [10]: 61%
- Activity [36]: 2%
- Activity (MKN-45 [11]): 16.3%
- Activity [37]: 111%
- Activity (MKN-45 [13]): 65.9%
- viability at 1 µM (MOLM-14 [38]): 38.9%
- Activity [39]: 84%
- Activity (MKN-45 [14]): 9.3%
- viability at 50 µM (MKN-45 [15]): 44.7%
- Activity (MKN-45 [16]): 50.7%

Compound: CCc1c2c(nc3ccc(OC(=O)N4CCC(N5CCCCC5)CC4)cc13)-c1cc3c(c(=O)n1C2)COC(=O)[C@]3(O)CC [IRINOTECAN]
- Activity (HT-29 [40]): 18.3%
